Assay [1] deals with Mycobacterium tuberculosis. Put plainly: Antimycobacterial activity against Mycobacterium tuberculosis H37Rv incubated for 12 to 28 days by agar dilution method. Type of assay: functional. The gist of the method:
(§1)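 Conventional Lowenstein-Jensen agar dilution. Compound stock dilutions in DMSO (200 to 1.56 µg/mL) were added to liquid L.J. medium, which was then sterilized by inspissation. Culture was harvested in 0.85% saline. Tubes were kept 24 h at 37 °C, streaked with 5 x 10⁴ bacilli per tube, and incubated at 37 °C. Growth was read at days 12, 22 and 28 against drug-free controls. MIC was the lowest concentration giving no colonies or fewer than 20 (≥99% inhibition), converted from µg/mL to µM.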

The subject of assay [2] is Mycobacterium tuberculosis. Briefly: Antimycobacterial activity against Mycobacterium tuberculosis MDR-TB incubated for 12 to 28 days by agar dilution method. Type of assay: functional. The gist of the method:
as §1

The next assay has as its system Vero. Briefly: Cytotoxicity against African green monkey Vero cells assessed as reduction in cell viability incubated for 72 hrs by MTT assay. Type of assay: cell-based. The settings on record: Chlorocebus sabaeus. The gist of the method:
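Vero cells were grown in DMEM with 2 mM Na₂CO₃ and 10% FBS at 37 °C under 5% CO₂ until confluent, then diluted in PBS. Compounds came from DMSO stocks diluted in medium, with 1% DMSO final. Exposure was 72 h at 37 °C. Monolayers were washed with warm HBSS, then MTS-PMS was added for 3 h and absorbance read at 490 nm.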
For orientation: Formazan colour is commonly taken as a measure of viable cells.

Assay [3] concerns Mycobacterium tuberculosis. Put plainly: Antimycobacterial activity against Mycobacterium tuberculosis H37Rv ATCC 27294 by microplate alamar blue assay. Type of assay: functional.

Values after ≈ are worked out from the molar mass of the structure shown. A value given as a limit tells only on which side of the number the result lay.

With `CCC(=O)Nc1nnc(-c2ccc([N+](=O)[O-])cc2)s1`, the results for the MIC90 in assay [1] and in assay [2] were 89 µM (≈ 24.8 µg/mL) and greater than 200 µM, respectively.
`O=C(CCl)Nc1nnc(-c2ccc([N+](=O)[O-])cc2)s1`: the MIC90 – broadly, an inhibitory concentration at the 90% level, which refers to growth in some studies and to a panel of isolates in others – in assay [1] was 168 µM (≈ 50.2 µg/mL); in assay [2] it was greater than 200 µM.
With `O=C(Nc1nnc(-c2cccc([N+](=O)[O-])c2)s1)c1ccc([N+](=O)[O-])cc1`, the MIC90 in assay [1] turned out to be 33 µM (≈ 12.3 µg/mL); in assay [2] it was 134 µM (≈ 49.8 µg/mL). The IC50 (as a rule, the point on the concentration scale where inhibition reaches its midpoint) in the assay with Vero was determined as 268 µM.
With `CCCC(=O)Nc1nnc(-c2ccncc2)s1`, the MIC90 is 201 µM (≈ 49.9 µg/mL) in assay [1] and greater than 200 µM in assay [2].
In the same order, the values of `O=C(Nc1nnc(-c2ccc([N+](=O)[O-])cc2)s1)c1ccccc1` are 38 µM (≈ 12.4 µg/mL) and 306 µM (≈ 99.9 µg/mL).
Turning to `O=C(Nc1nnc(-c2ccc([N+](=O)[O-])cc2)s1)c1ccco1`, the MIC90 in assay [1] and in assay [2] was 9.87 µM (≈ 3.12 µg/mL) each time. Besides, the IC50 with Vero came out at 306 µM.
Take `CC(C)(C)C(=O)Nc1nnc(-c2ccc([N+](=O)[O-])cc2)s1`: the values for the MIC90 in assay [1] and in assay [2] were 204 µM (≈ 62.5 µg/mL) and greater than 200 µM, respectively.
In the case of `CCCCC(=O)Nc1nnc(-c2ccc([N+](=O)[O-])cc2)s1`, the MIC90 is 40 µM (≈ 12.3 µg/mL) in assay [1] and 163 µM (≈ 49.9 µg/mL) in assay [2]. The IC50 in the assay with Vero worked out at 278 µM.
As for `CCCC(=O)Nc1nnc(-c2cccc([N+](=O)[O-])c2)s1`, the MIC90 is 42 µM (≈ 12.3 µg/mL) in assay [1] and greater than 200 µM in assay [2].
Turning to `O=C(Nc1nnc(-c2ccncc2)s1)C(Cl)(Cl)Cl`, the MIC90 in assay [1] and in assay [2] was greater than 200 µM throughout.
On to `O=C(CCl)Nc1nnc(-c2cccc([N+](=O)[O-])c2)s1`, for which the MIC90 in assay [1] was 21 µM (≈ 6.27 µg/mL); in assay [2] it was greater than 200 µM.
Regarding `O=C(Nc1nnc(-c2ccncc2)s1)c1cccs1`, the MIC90 was 21 µM (≈ 6.06 µg/mL) in assay [1] and greater than 200 µM in assay [2].
In the same order, the values of `O=C(Cl)CCCCC(=O)Nc1nnc(-c2ccncc2)s1` are 192 µM (≈ 62.4 µg/mL) and greater than 200 µM.
On to `CC(Cl)CC(=O)Nc1nnc(-c2ccncc2)s1` (stereo not drawn), for which the MIC90 in assay [1] and in assay [2] was greater than 200 µM throughout.
In the case of `O=C(CCCCl)Nc1nnc(-c2ccc([N+](=O)[O-])cc2)s1`, the MIC90 in assay [1] was 153 µM (≈ 50 µg/mL); in assay [2], greater than 200 µM.
As for `O=C(Nc1nnc(-c2ccc([N+](=O)[O-])cc2)s1)c1ccc([N+](=O)[O-])cc1`, the MIC90 in assay [1] is 16.8 µM (≈ 6.25 µg/mL); in assay [2], 67 µM (≈ 24.9 µg/mL). Also, the IC50 in the assay with Vero is 290 µM.
For `CCCCC(=O)Nc1nnc(-c2cccc([N+](=O)[O-])c2)s1` the same measures were 40 µM (≈ 12.3 µg/mL), 163 µM (≈ 49.9 µg/mL) and 289 µM.
As for `O=C(CCl)Nc1nnc(-c2ccncc2)s1`, the MIC90 in assay [1] is 196 µM (≈ 49.9 µg/mL); in assay [2], greater than 200 µM.
In assay [3], `O=C(CSc1nnc(-c2ccc([N+](=O)[O-])o2)s1)Oc1ccccc1` had an MIC90 of 0.78 µg/mL (≈ 2.15 µM).
Regarding `O=C(CCCCl)Nc1nnc(-c2cccc([N+](=O)[O-])c2)s1`, the MIC90 in assay [1] is 153 µM (≈ 50 µg/mL); in assay [2], greater than 200 µM.
As for `CC(Cl)CC(=O)Nc1nnc(-c2cccc([N+](=O)[O-])c2)s1` (stereo not drawn), the MIC90 in assay [1] and in assay [2] was greater than 200 µM in each case.
Take `O=C(Nc1nnc(-c2ccc([N+](=O)[O-])cc2)s1)c1cccs1`: the MIC90 in assay [1] and in assay [2] was greater than 200 µM throughout.
With `Cc1ccc(C(=O)Nc2nnc(-c3ccc([N+](=O)[O-])cc3)s2)cc1`, the values for the MIC90 in assay [1] and in assay [2] were 18.4 µM (≈ 6.26 µg/mL) and 147 µM (≈ 50 µg/mL), respectively. The IC50 in the assay on Vero came out at 310 µM.
Regarding `O=[N+]([O-])c1ccc(CSc2nnc(-c3ccc([N+](=O)[O-])o3)s2)cc1`, the MIC90 in assay [3] came to 3.13 µg/mL (≈ 8.59 µM).
As for `O=C(Nc1nnc(-c2cccc([N+](=O)[O-])c2)s1)c1cccs1`, the MIC90 in assay [1] is 301 µM (≈ 100 µg/mL); in assay [2], greater than 200 µM.
In the same order, the values of `O=C(Cl)CCCCC(=O)Nc1nnc(-c2ccc([N+](=O)[O-])cc2)s1` are 135 µM (≈ 49.8 µg/mL) and 271 µM (≈ 99.9 µg/mL).
In the case of `CCCC(=O)Nc1nnc(-c2ccc([N+](=O)[O-])cc2)s1`, the results for the MIC90 in assay [1] and in assay [2] were 42 µM (≈ 12.3 µg/mL) and 171 µM (≈ 50 µg/mL), respectively. Further, the IC50 in the assay on Vero turned out to be 301 µM.
`COc1ccc(C(=O)Nc2nnc(-c3ccc([N+](=O)[O-])cc3)s2)cc1`: the figures for the MIC90 in assay [1] and in assay [2] were 35 µM (≈ 12.5 µg/mL) and 140 µM (≈ 49.9 µg/mL), respectively. For the same compound, in the assay with Vero, the IC50 was determined as 278 µM.
For the compound `COc1ccc(C(=O)Nc2nnc(-c3cccc([N+](=O)[O-])c3)s2)cc1`, the MIC90 in assay [1] stood at 35 µM (≈ 12.5 µg/mL); in assay [2], 280 µM (≈ 99.8 µg/mL).
For `CC(C)(C)C(=O)Nc1nnc(-c2cccc([N+](=O)[O-])c2)s1` the same measures were 204 µM (≈ 62.5 µg/mL) and greater than 200 µM.
For `CCC(=O)Nc1nnc(-c2cccc([N+](=O)[O-])c2)s1` the same measures were 89 µM (≈ 24.8 µg/mL) and greater than 200 µM.
For `O=C(Nc1nnc(-c2ccc([N+](=O)[O-])cc2)s1)C(Cl)(Cl)Cl` the same measures were 273 µM (≈ 100 µg/mL) and greater than 200 µM.
On to `O=C(Cl)CCCCC(=O)Nc1nnc(-c2cccc([N+](=O)[O-])c2)s1`, for which the MIC90 is 135 µM (≈ 49.8 µg/mL) in assay [1] and greater than 200 µM in assay [2].
For the compound `C/C=C/C(CCC)N(C(=O)c1ccccc1)c1nnc(-c2ccc([N+](=O)[O-])cc2)s1` (stereo not drawn), the MIC90 in assay [1] was 117 µM (≈ 49.4 µg/mL); in assay [2] it was greater than 200 µM.
In the same order, the values of `O=C(Nc1nnc(-c2cccc([N+](=O)[O-])c2)s1)c1ccccc1` are 38 µM (≈ 12.4 µg/mL) and greater than 200 µM.
Consider `O=C(Nc1nnc(-c2cccc([N+](=O)[O-])c2)s1)c1ccco1`, for which the values for the MIC90 in assay [1] and in assay [2] were 19 µM (≈ 6.01 µg/mL) and 39 µM (≈ 12.3 µg/mL), respectively. The half-inhibitory concentration (IC50) with Vero was 312 µM.
Consider `CC(C)(C)C(=O)Nc1nnc(-c2ccncc2)s1`, for which the MIC90 is 238 µM (≈ 62.4 µg/mL) in assay [1] and greater than 200 µM in assay [2].
In the same order, the values of `O=C(CCCCl)Nc1nnc(-c2ccncc2)s1` are 221 µM (≈ 62.5 µg/mL) and greater than 200 µM.
Take `O=C(Nc1nnc(-c2ccncc2)s1)c1ccc([N+](=O)[O-])cc1`: the MIC90 is 9.93 µM (≈ 3.25 µg/mL) in assay [1] and 76 µM (≈ 24.9 µg/mL) in assay [2]. The IC50 in the assay on Vero was 369 µM.
Turning to `CCCCC(=O)Nc1nnc(-c2ccncc2)s1`, the MIC90 came to 95 µM (≈ 24.9 µg/mL) in assay [1] and 381 µM (≈ 100 µg/mL) in assay [2].
In the same order, the values of `NNC(=O)c1ccncc1` [ISONIAZID] are 3.64 µM (≈ 0.499 µg/mL) and greater than 200 µM.
On to `CO[C@H]1/C=C/O[C@@]2(C)Oc3c(C)c(O)c4c(O)c(c(/C=N/N5CCN(C)CC5)c(O)c4c3C2=O)NC(=O)/C(C)=C\C=C\[C@H](C)[C@H](O)[C@@H](C)[C@@H](O)[C@@H](C)[C@H](OC(C)=O)[C@@H]1C` [RIFAMPIN], for which the MIC90 in assay [1] is 0.152 µM (≈ 0.125 µg/mL); in assay [2], 128 µM (≈ 105 µg/mL).
With `CN[C@@H]1C[C@H]2O[C@@](C)([C@@H]1OC)n1c3ccccc3c3c4c(c5c6ccccc6n2c5c31)C(=O)NC4` [STAUROSPORINE], the IC50 with Vero came to 0.028 µM.

For the origin of these results see ChEMBL document CHEMBL4339182, “Pyridine and nitro-phenyl linked 1,3,4-thiadiazoles as MDR-TB inhibitors” (Eur J Med Chem, 2019).
